Reference: ChEMBL document CHEMBL2311439, “New bis-thiazolium analogues as potential antimalarial agents: design, synthesis, and biological evaluation” (J Med Chem, 2013)

Tests used:
Plasmodium falciparum = assay: Antiplasmodial activity against Plasmodium falciparum Nigeria infected in human erythrocytes assessed as incorporation of [3H]hypoxanthine after 48 hrs; format: functional, organism-based
Method in brief: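 Nigerian-strain P. falciparum-infected erythrocytes at 1.5% final hematocrit and 0.6% parasitemia, grown in Hepes-buffered RPMI 1640 with 10% AB human serum. Drugs dissolved in DMSO, final DMSO ≤0.25%. Modified Desjardins test: [³H]hypoxanthine incorporation measured after 48 h drug contact. IC₅₀ is the concentration giving 50% growth inhibition. Two independent experiments.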

[1] = system: Plasmodium vinckei petteri; assay: Antimalarial activity against Plasmodium vinckei petteri 279BY infected in Swiss mouse administered as ip qd for 4 days measured on day 5; format: functional
Method in brief: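 Female Swiss mice infected intravenously with 10⁷ P. vinckei petteri 279BY parasites (parasitemia 0.5−1% on day 1). Compounds in DMSO, 0.9% NaCl or intralipid/DMSO (90/10) given ip once daily on days 1−4 postinfection. Parasitemia read on day 5. ED₅₀ is the dose giving 50% parasitemia inhibition, determined only when parasitemia fell by at least 85%. Three mice per dose.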

[2] = Oral bioavailability in Sprague-Dawley rat at 12 mg/kg; format: ADME, organism-based; details: in vivo
Mus musculus = assay: Toxicity in ip dosed Swiss mouse administered for 4 days measured on day 5; format: organism-based; details: in vivo, 96 h
Jurkat = assay: Cytotoxicity against human Jurkat cells after 24 hrs by [3H]thymidine incorporation assay; format: cell-based
Method in brief: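 Human Jurkat lymphoblasts exposed to compounds for 24 h, then [³H]thymidine added to gauge viability. Values are means of two independent experiments run in duplicate, differing by less than 40%.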

[3] = Therapeutic index, ratio of ED50 for human Jurkat cells to IC50 for Plasmodium falciparum Nigeria infected in human erythrocytes; format: cell-based

| IC50 (Plasmodium falciparum) [nM] | Structure (SMILES) | ED50 [1] [mg/kg] | also measured |
| --- | --- | --- | --- |
| 120 | Cc1c(CCOCCCCCCOCCc2sc[n+](C)c2C)sc[n+]1C |  |  |
| 15 | Cc1c(CCOCCCCCCOCCc2sc[n+](Cc3ccccc3)c2C)sc[n+]1Cc1ccccc1 |  |  |
| 22 | Cc1c(CCO)sc[n+]1CCOc1ccc(Cc2ccc(OCC[n+]3csc(CCO)c3C)cc2)cc1.[Cl-].[Cl-] | > 1 |  |
| 22.5 | COCCc1sc[n+](CCOc2ccc(Cc3ccc(OCC[n+]4csc(CCOC)c4C)cc3)cc2)c1C.[Cl-].[Cl-] | > 1 |  |
| 80 | COCCc1sc[n+](CCOc2ccc(C(=O)c3ccc(OCC[n+]4csc(CCOC)c4C)cc3)cc2)c1C.[Cl-].[Cl-] | > 2 | Activity (Mus musculus): Non-toxic |
| 313 | COCCc1sc[n+](Cc2ccc(OCCCCCOc3ccc(C[n+]4csc(CCOC)c4C)cc3)cc2)c1C.[Cl-].[Cl-] | > 0.4 |  |
| 77.5 | Cc1c(CCO)sc[n+]1CCCc1ccc(CCC[n+]2csc(CCO)c2C)cc1.[Cl-].[Cl-] | > 0.5 |  |
| 36.5 | COCCc1sc[n+](CCCc2ccc(CCC[n+]3csc(CCOC)c3C)cc2)c1C.[Cl-].[Cl-] | > 1 |  |
| 9 | COCCc1sc[n+](CCCCc2cccc(CCCC[n+]3csc(CCOC)c3C)c2)c1C.[Cl-].[Cl-] | > 1 |  |
| 6.3 | COCCc1sc[n+](CCCCc2ccc3ccc(CCCC[n+]4csc(CCOC)c4C)cc3c2)c1C.[Cl-].[Cl-] | 0.5 | selectivity ratio [3]: 170000; IC50 (Jurkat): 465 µM |
| 1250 | Cc1c(CCO)sc[n+]1CC#Cc1ccc(C#CC[n+]2csc(CCO)c2C)cc1 |  |  |
| 173 | Cc1c(CCO)sc[n+]1CCC#Cc1ccc(C#CCC[n+]2csc(CCO)c2C)cc1 |  |  |
| 10000 | Cc1c(CCOCc2cn(CCc3sc[n+](C)c3C)nn2)sc[n+]1C |  |  |
| 640 | Cc1c(CCOCc2cn(CCc3sc[n+](Cc4ccccc4)c3C)nn2)sc[n+]1Cc1ccccc1 |  |  |
| 7000 | COCCc1sc[n+](CCCc2cn(CCc3sc[n+](Cc4ccccc4)c3C)nn2)c1C |  |  |
| 1200 | COCCc1sc[n+](CCCCCn2cc(CCC[n+]3csc(CCOC)c3C)nn2)c1C |  |  |

More lines, now with the values behind:

| Structure (SMILES) | IC50 (Plasmodium falciparum) [nM] | ED50 [1] [mg/kg] | also measured |
| --- | --- | --- | --- |
| Cc1c(CCO)sc[n+]1CCCCc1ccc(CCCC[n+]2csc(CCO)c2C)cc1.[Cl-].[Cl-] | 20.5 | 1.2 |  |
| C/C(=C1\CCOC(=O)S1)N(C=O)CCCCCCCCCCCCN(C=O)/C(C)=C1\CCOC(=O)S1 |  |  | bioavailability [2]: 15% |
| COCCc1sc[n+](CCOc2ccc(-c3ccc(OCC[n+]4csc(CCOC)c4C)cc3)cc2)c1C.[Br-].[Br-] | 18.5 | > 0.6 |  |
| COCCc1sc[n+](CCCCc2ccc(CCCC[n+]3csc(CCOC)c3C)cc2)c1C.[Cl-].[Cl-] | 8.3 | 0.13 | Activity (Mus musculus): Non-toxic |
| Cc1c(CCO)sc[n+]1CCCCc1ccc(CCCC[n+]2csc(CCO)c2C)s1.[Cl-].[Cl-] | 16.5 | > 0.6 |  |
| COCCc1sc[n+](CCCCc2ccc(CCCC[n+]3csc(CCOC)c3C)s2)c1C.[Cl-].[Cl-] | 2.7 | 0.28 | IC50 (Jurkat): 63 µM |
| Cc1c(CCO)sc[n+]1CCCCc1ccc(CCCC[n+]2csc(CCO)c2C)c2ccccc12.[Cl-].[Cl-] | 6.7 | > 0.6 |  |
| COCCc1sc[n+](CCCCc2ccc(CCCC[n+]3csc(CCOC)c3C)c3ccccc23)c1C.[Cl-].[Cl-] | 2.1 | > 0.6 |  |
| COCCc1sc[n+](CCCCc2ccc(-c3ccc(CCCC[n+]4csc(CCOC)c4C)cc3)cc2)c1C.[Cl-].[Cl-] | 2.5 | 0.7 |  |
| COCCc1sc[n+](CC#Cc2ccc(C#CC[n+]3csc(CCOC)c3C)cc2)c1C | 420 |  |  |
| COCCc1sc[n+](CCCc2cn(CCc3sc[n+](C)c3C)nn2)c1C | 8200 |  |  |
| Cc1c(CCO)sc[n+]1CCCCCCCCCCCC[n+]1csc(CCO)c1C.[Br-].[Br-] [ALBITIAZOLIUM BROMIDE] |  | 0.2 | selectivity ratio [3]: 150000; IC50 (Jurkat): 347 µM |
